# Source: PubChem BioAssay (Johns Hopkins Ion Channel Center)
# Hits are enriched below; roughly 3.7% of the tested compounds scored in any of these assays.
# Kir21 inh – blocks the mouse Kir2.1 inward-rectifier potassium channel; P35561; HEK293-Kir2.1, FluxOR thallium flux fluorescence; hits give low values; B-score at 10 µM; 0.85% of 310,000 active; AID 1672;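 active = fluorescence ratio B-score at or below minus 3 SD of library scores, with starting-brightness B-score within 2 SD, cut at about -4.2 in these data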;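 note: channel flux triggered by added potassium and thallium sulfate stimulus; B-score of peak minus minimum fluorescence over baseline after thallium stimulus; more negative B-score means stronger Kir2.1 block with less thallium influx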
# KCNQ1 inh – human KCNQ1 channel inhibition; CHO-K1 KCNQ1, FluxOR thallium flux fluorescence; hits give high values; P51787; 1.3% of 310,000 active; B-score at 10 µM;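 active = compounds whose thallium flux B-score, printed positive for inhibition, exceeds three library SD while starting fluorescence stays within three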;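 note: channel opened by potassium depolarization with thallium stimulus after 20 min compound exposure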
# KCNQ1 pot – human KCNQ1 channel potentiation or activation; P51787; CHO-K1 KCNQ1, thallium flux FluxOR fluorescence; hits give high values; B-score at 10 µM; 0.35% of 310,000 active; AID 2648;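 active = fluorescence ratio B-score, a plate-corrected score, at least three library SD, with initial intensity B-score within 5 SD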
#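 Assay system: CHO-K1 cells stably expressing KCNQ1; Medium: assay buffer with matched DMSO; Also added: K+/Tl+ depolarizing stimulus; Dosing: single dose; Timing: dye 90 min, compound 20 min, room temperature; Measured by: kinetic FluxOR thallium fluorescence, 10-s 1-Hz baseline, 110-s post-stimulus read; Read-out: peak-minus-minimum fluorescence over initial fluorescence, negative-control normalized, B-scored.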
# KCNK9 inh – inhibitors of human KCNK9 two-pore domain potassium channel. 1.2% of 310,000 active. Q9NPC2. HEK293 KCNK9, FluxOR thallium flux fluorescence; hits give low values. B-score at 10 µM;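 active = ratio B-score over 3 SD below the library mean, with starting fluorescence within 5 SD of its mean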;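 note: negative B-score means less thallium flux so channel inhibition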
# hERG rescue – shields human hERG channel from block by proarrhythmic agents; Q12809; CHO-hERG, FluxOR thallium flux, dofetilide IC70 present; activation (rescue from dofetilide block), less the hit threshold, % at 10 µM; 0.51% of 310,000 active; AID 1511;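 active = activation above the mean of controls blocked by dofetilide plus 5 SD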;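 note: thallium influx through hERG after potassium depolarization seen as dye fluorescence rise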
# KCNK3 block – human KCNK3 channel inhibition, primary screen; B-score at 10 µM; 0.84% of 340,000 active; O14649; CHO-KCNK3 thallium flux, FluxOR fluorescence; hits give low values;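 active = B-score under library mean minus 4 SD, starting fluorescence ratio at most library mean plus 5 SD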;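 note: more negative B-score means stronger inhibition of thallium flux through KCNK3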
# KCNQ1 block val – reconfirmed blocker of the human KCNQ1 potassium channel; shares compounds with KCNQ1 inh; KCNQ1 cell line, FluxOR thallium flux fluorescence; inhibition, % at 10 µM; 93% of 1,600 active; AID 588353;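 active = primary screen active, with duplicate mean exceeding buffer control mean plus 3 SD of buffer wells, cut at about 28% in these data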;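 note: 0% = buffer control ratio and 100% = XE991 inhibitor control ratio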
# CHO KCNQ1 ctr – counter-screen for KCNQ1 inhibitors: effect in parental CHO cells | shares compounds with KCNQ1 inh | parental CHO-K1, FluxOR thallium flux fluorescence ratio; hits give low values; zero means no signal rise above baseline | fluorescence ratio (Tl flux) at 10 µM | 21% of 1,600 active | AID 588366;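 active = mean of duplicate thallium-flux fluorescence ratios in parental host cells more than 5 SD below the buffer control mean, cut at about 0.38 in these data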;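 note: ratio is peak minus minimum fluorescence divided by baseline fluorescence; actives read low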
# KCNQ1 APC inh – human KCNQ1 inhibition validated by electrophysiology; KCNQ1-CHO cells, automated patch clamp current; 20% of 490 active; AID 624120; calls only at 10 µM; shares compounds with KCNQ1 inh;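 active = KCNQ1 current drop exceeding 3 SD of negative control wells, seen in both duplicate runs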;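 note: steady state current during a 2 s step from -80 to +40 mV; negative values mean current inhibition and positive values mean potentiation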
# KCNQ2 inh – KCNQ1 inhibitor that also blocks rat KCNQ2 channel. shares compounds with KCNQ1 inh. KCNQ2 cells, FluxOR thallium flux fluorescence. 71% of 1,600 active. inhibition, % at 10 µM. AID 651746;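 active = mean percent inhibition of the KCNQ2 thallium signal more than 5 SD above the buffer-only control wells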;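 note: KCNQ2 expressed in CHO cells; 0% = buffer control wells and 100% = XE-991 inhibitor control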
# Target sequence (O88943 whole entry, looked up): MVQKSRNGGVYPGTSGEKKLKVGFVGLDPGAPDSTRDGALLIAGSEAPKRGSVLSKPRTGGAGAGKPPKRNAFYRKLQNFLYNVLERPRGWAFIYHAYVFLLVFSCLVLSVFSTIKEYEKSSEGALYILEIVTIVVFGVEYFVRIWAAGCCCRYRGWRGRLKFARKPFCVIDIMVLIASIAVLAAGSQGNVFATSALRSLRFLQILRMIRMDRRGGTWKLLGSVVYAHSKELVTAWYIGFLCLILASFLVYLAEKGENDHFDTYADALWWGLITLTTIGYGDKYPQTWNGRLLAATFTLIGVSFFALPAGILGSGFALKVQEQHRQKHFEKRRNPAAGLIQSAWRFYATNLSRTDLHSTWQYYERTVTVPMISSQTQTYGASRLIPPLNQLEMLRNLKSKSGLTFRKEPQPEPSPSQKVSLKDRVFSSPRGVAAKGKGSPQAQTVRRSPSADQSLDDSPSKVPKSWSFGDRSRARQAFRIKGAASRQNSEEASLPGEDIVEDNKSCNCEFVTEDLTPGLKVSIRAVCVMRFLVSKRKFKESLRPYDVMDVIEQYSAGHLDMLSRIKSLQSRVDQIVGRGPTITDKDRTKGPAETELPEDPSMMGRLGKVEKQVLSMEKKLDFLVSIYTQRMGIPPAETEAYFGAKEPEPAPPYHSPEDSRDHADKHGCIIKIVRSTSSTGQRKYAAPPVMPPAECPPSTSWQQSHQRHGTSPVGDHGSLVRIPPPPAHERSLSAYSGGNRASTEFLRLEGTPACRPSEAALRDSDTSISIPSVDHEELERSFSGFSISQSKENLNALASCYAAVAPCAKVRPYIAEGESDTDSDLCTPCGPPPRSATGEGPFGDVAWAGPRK
# KCNQ1-KCNE1 inh – human KCNQ1/KCNE1 inhibition in KCNQ1 specificity screen; inhibition, % at 10 µM; shares compounds with KCNQ1 inh; 77% of 1,600 active; KCNQ1/KCNE1 cells, FluxOR thallium flux fluorescence; AID 652147;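 active = mean percent inhibition of duplicate wells above the buffer-only control mean plus 3 SD of those controls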;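 note: 0% = buffer only wells and 100% = XE-991 inhibitor control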
# Active calls of the source: *; i = inactive; . = not tested or not shown; + = active, no number.
SMILES,Kir21 inh,KCNQ1 inh,KCNQ1 pot,KCNK9 inh,hERG rescue,KCNK3 block,KCNQ1 block val,CHO KCNQ1 ctr,KCNQ2 inh,KCNQ1-KCNE1 inh,others
CCc1ccccc1N1CCN(S(=O)(=O)c2cc(OC)ccc2OC)CC1,-0.19,6*,i,i,-15,i,106*,0.43,95%*,142%*,KCNQ1 APC inh=+
COC(=O)c1cc(OC)c(OC)cc1NC(=S)Nc1cccc(Cl)c1,-0.03,7*,i,i,-6,i,60*,0.51,i,i,
O=C(Nc1ccc(NC(=S)NC(=O)c2ccccc2F)cc1)c1cccs1,-0.03,6*,i,i,-7,i,94*,0.48,63%*,132%*,KCNQ1 APC inh=+
O=C(NCC(=O)N1CCN(C(c2ccccc2)c2ccccc2)CC1)c1ccc(Br)o1,-0.85,i,i,i,-3,i,.,.,.,.,
Cc1ccc(C)c(NC(=O)c2cc(-c3cccnc3)nc3ccccc23)c1,0.68,7*,i,i,-5,i,62*,0.47,97%*,44%*,
Cc1cccc(C(=O)Nc2scc(-c3ccc(Br)cc3)c2C(=O)O)c1,2.2,i,i,i,-8,i,.,.,.,.,
CCOC(=O)c1cnc(-n2nc(C)cc2C)nc1NC1CCCCC1,1.8,11*,i,i,-32,i,76*,0.4,108%*,107%*,
Cc1cn(C2OC(CC(=O)Oc3ccccc3)C(O)C2O)c(=O)[nH]c1=O (stereo not drawn),0.05,i,i,i,-7,i,.,.,.,.,
CN(CC(=O)Nc1ccccc1Cl)C(=O)COC(=O)/C=C/c1ccc(C(F)(F)F)cc1,-0.81,i,i,i,-8,i,.,.,.,.,
CCCN(C(=O)COC(=O)CCOc1ccccc1C)c1c(N)n(Cc2ccccc2)c(=O)[nH]c1=O,0.56,i,i,i,-6,i,.,.,.,.,
O=C1CCc2cc(NS(=O)(=O)c3ccc(Cl)cc3)cc3c2N1CC3,-1.1,i,i,i,-15,i,.,.,.,.,
Cc1ccc(Cl)c2c(N=Nc3ccccc3)c(O)[nH]c12,-1,6*,i,i,-5,i,148*,0.29*,i,i,
O=C(CSc1ccccc1)OCC(=O)N1CCN(C(=O)c2ccco2)CC1,.,.,.,.,.,i,.,.,.,.,
COc1cccc(CN(C)S(=O)(=O)c2ccccc2Br)c1,.,.,.,.,.,i,.,.,.,.,
CS(=O)(=O)c1ncc(Cl)c(C(=O)Nc2ccc(OC(F)F)cc2)n1,-5.3*,6*,i,i,-21,i,74*,0.34*,i,118%*,
CCCn1c(=O)[nH]c(=O)c2c1nc(-c1cccs1)n2CCOC,-0.82,i,i,i,-16,i,.,.,.,.,
CN(C)S(=O)(=O)c1ccc(N2CCCC2)c(C(=O)NNC(=O)c2ccc(Br)cc2)c1,0.2,i,i,i,-10,i,.,.,.,.,
CCN(CC)S(=O)(=O)c1ccc(N2CCOCC2)c(NS(=O)(=O)c2ccc(C)c(C)c2)c1,-0.43,i,i,i,-14,i,.,.,.,.,
CCOc1ccc(CN(C)CC(=O)NCc2ccccc2)cc1,-0.07,i,i,i,-16,i,.,.,.,.,
CC(C)(C)c1cc(C(=O)C[n+]2ccc(C(=O)NCCCO)cc2)cc(C(C)(C)C)c1O,1.3,i,i,i,-9,i,.,.,.,.,
CCCCCc1cccnc1,0.39,i,i,i,-13,i,.,.,.,.,
CC(=O)c1ccc(NC(=O)Nc2cccc(Cl)c2)cc1,-0.39,8*,i,i,-17,i,88*,0.47,61%*,i,KCNQ1 APC inh=i
CCOc1ccccc1OCCOCCN1CCN(Cc2ccccc2)CC1,-2.8,i,i,i,-5,i,.,.,.,.,
CCOC(=O)CC1CCCCN1C(=O)c1cc(COc2cccc3cnccc23)on1 (stereo not drawn),-4.1,11*,i,i,-19,i,136*,0.48,92%*,58%*,KCNQ1 APC inh=i
O=[N+]([O-])c1ccc(N2CCOCC2)cc1SCc1ccco1,-1.2,i,i,i,-2,i,.,.,.,.,
SMILES,Kir21 inh,KCNQ1 inh,KCNQ1 pot,KCNK9 inh,hERG rescue,KCNK3 block,KCNQ1 block val,CHO KCNQ1 ctr,KCNQ2 inh,KCNQ1-KCNE1 inh,others
Fc1ccc2[nH]c3c(c2c1)CN(C(=S)NCc1ccccc1)CC3,-0.12,7*,i,i,-14,i,100*,0.49,102%*,88%*,KCNQ1 APC inh=i
O=C(Nc1ccncc1)Nc1cccc(F)c1,1.1,8*,i,i,-17,i,48*,0.55,i,42%*,
CC1CCN(C(=O)CCC(=O)Nc2nnc(C3CCCCC3)s2)CC1,-0.61,i,i,i,-8,i,.,.,.,.,
Cc1cccc(N2C(=O)c3cccc4c(N(C)CCO)ccc(c34)C2=O)c1,-5,7*,i,i,-17,i,122*,0.25*,i,i,
COc1ccccc1CNC(=O)COC(=O)CSc1ccc(Cl)cc1,0.18,i,i,i,-7,i,.,.,.,.,
Cc1cc2c(cc1C)N(Cc1ccc(Cl)cc1)C1=NCCCN12,-2.2,7*,i,i,-16,i,91*,0.41,105%*,98%*,KCNQ1 APC inh=+
O=C(Nc1ccccc1)Nc1cccc2ccccc12,-0.06,i,i,i,-7,i,.,.,.,.,
Cc1ccc(Cl)cc1N1CCN(S(=O)(=O)c2ccc3c(c2)OCCO3)CC1,0.1,7*,i,i,0,i,113*,0.4,78%*,128%*,
COC(=O)c1ccc(N2C(=O)CC(SCC(=O)Nc3ccc(OC)cc3)C2=O)cc1 (stereo not drawn),1.6,i,i,i,-10,i,.,.,.,.,
CCN1C(=O)c2cccc3c(Cl)ccc(c23)C1=O,0.14,i,i,i,-5,i,.,.,.,.,
Fc1ccc(NC(=S)Nc2cccc(Cl)c2)cc1,1.9,6*,i,i,-18,i,48*,0.51,i,36%*,
COc1ccc(CN(C(=O)c2snc(C(N)=O)c2N)C(CC(C)C)C(=O)NC2CCCCC2)cc1 (stereo not drawn),-0.56,i,i,i,-12,i,.,.,.,.,
